Hits are enriched below; roughly 9.4% of the tested compounds scored in any of these assays.
Beta apoptosis: inhibitors of cytokine-induced beta cell apoptosis, primary screen, luminescence; INS-1E cytokine-induced death, ATP luminescence, 48 h; percent of positive-control rescue, neutral wells zero; protection from apoptosis, % (no concentration beside the values); 0.8% of 300,000 active; AID 435005, 2010;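 active = Every replicate reaches about 75%, or at least half do and their mean reaches it too, limit read from the data; inconclusive = At least half of replicates reach the limit but their mean does not; inactive = Under half of replicates reach the limit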;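 note: 0% = cytokine-treated negative control wells and 100% = positive control rescue; higher means more ATP so stronger rescue from cytokine killing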
L major viab: Leishmania major promastigote growth inhibition, primary screen. Leishmania major promastigotes, resazurin fluorescence viability. inhibition, % at 10 µM. AID 1063, 2008. 9% of 200,000 active; in the data active = inhibition above about 50%;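 note: promastigotes grown with compound for 44 hours at 28 °C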
Mdm2-MdmX inh: inhibitors of human Mdm2-MdmX association, primary screen, cell-based, luminescence, split luciferase, SaOS-2, uHTS | inhibition, % at 8 µM | Protein Mdm4 (Homo sapiens) + E3 ubiquitin-protein ligase Mdm2 (Homo sapiens), … | AID 485346, 2010 | 3% of 330,000 active | SaOS-2 split-luciferase Mdm2/MdmX complementation;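 active = inhibition of at least 50% at 8 µM in the primary screen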
SKKanGAS inh: S. pyogenes SKKanGAS growth inhibitors in kanamycin, primary screen, streptokinase expression inhibitor project, SKKanGAS strain, BacTiter-Glo luminescence | 6 h | AID 1662, 2009 | 1.3% of 300,000 active | inhibition, % at 7.5 µM;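 active = mean replicate score, as percent of positive control median, at least 50; inconclusive = mean below 50 but one replicate at or above 50; inactive = mean and every replicate below 50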;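 note: strain carries kanamycin resistance gene driven by streptokinase promoter and grows in 40 µg/ml kanamycin; loss of luminescence reflects streptokinase promoter inhibition or plain growth inhibition; 0% = median of DMSO wells and 100% = positive control at its reference dose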
CSC inhib: cancer stem cell viability inhibitors, primary screen, luminescence. 1.1% of 300,000 active. cancer stem cell-like cells viability. inhibition, % at 7.5 µM; in the data active = inhibition above about 75%; inconclusive = no clear call, values can overlap the other calls; tested in HMLE shEcad cells
T cruzi inh: inhibitors of intracellular T. cruzi growth, primary screen, luminescence, NIH3T3 host cells; inhibition, % (no concentration beside the values); 1.4% of 300,000 active; T. cruzi beta-gal in NIH3T3, 90 h; AID 1885, 2009;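 active = mean inhibition across valid replicates above about 55%, limit read from the data; inconclusive = mean below that limit but half or more replicates reach it; inactive = mean below it, under half of replicates reach it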;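 note: signal also drops with host cell toxicity which is not excluded here; 0% = plate median of DMSO wells and 100% = zero luminescence signal; higher percent means less beta-gal luminescence so fewer parasites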
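Assay system: NIH/3T3 host cells with β-galactosidase reporter T. cruzi; input: 5,000 host fibroblasts per well; compound: single 50 nL compound addition per well in DMSO; timing: ≥90 h infection period, 3 h prior cell attachment; measured by: GalScreen β-gal luminescence, detergent lysis, 60 min; evaluation: percent inhibition of parasite-derived β-gal signal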
Numbers without * were called inactive; ? = inconclusive; . = not tested or not shown.

SMILES | Beta apoptosis | L major viab | Mdm2-MdmX inh | SKKanGAS inh | CSC inhib | T cruzi inh
Cc1cccc(-n2c(=S)[nH]c3c(oc4ccccc43)c2=O)c1 | 3 | 58* | . | 6 | -6 | -2
CN(c1ccc([N+](=O)[O-])cc1C(N)=O)C1CCCCC1 | -19 | -4 | 10 | -10 | -6 | -4
CNC(=O)c1ccc(NC(=O)/C=C/c2cccc(F)c2)cc1 | 2 | -2 | -19 | -3 | 21 | -13
COc1cccc(CN2CC(C(=O)NCCCn3ccnc3C)CCC2=O)c1 (stereo not given) | -1 | . | -9 | -1 | -13 | -10
CC1CCc2c(C(=O)Nc3cccc(-c4nn[nH]n4)c3)csc2C1 (stereo not given) | . | . | 13 | 56* | -9 | -1
Cc1cc(Br)ccc1NC(=O)CNC(=O)c1cnn(C)c1 | -2 | . | 21 | . | -4 | .
COc1cc(OC)c2c(-c3cccc(-c4cccc(C)c4)c3)cc(=O)oc2c1 | . | . | 44 | . | . | .
Cn1nc(-c2ccccc2)c(CSc2ccccc2)c1Cl | -9 | -3 | 14 | 62* | 48 | -5
O=C(NC(=S)Nc1ccc(CN2CCOCC2)cc1)c1ccc([N+](=O)[O-])cc1Cl | 5 | 100* | 12 | -7 | 16 | 29
CCOc1ccc(CN(CCC#N)C(=S)NC(=O)c2ccccc2)cc1 | 19 | 20 | -13 | 0 | 9 | 4
COc1ccc(/C(N)=N/OC(=O)c2ccc3c(c2)OCO3)cc1 | -6 | -5 | 33 | -9 | -4 | 11
Cn1c(C(=O)NCCCN2CCCCCC2)cc2c(=O)n(C)c3ccccc3c21 | -3 | 67* | 11 | . | -15 | .
N=c1n(Cc2ccccc2)c2ccccc2n1CC(O)COc1ccccc1 (stereo not given) | 18 | 100* | 38 | 6 | -19 | 8
CCCCCC(=O)Nc1ccc(C(=O)CN2C(=O)NC3(CCCCCC3)C2=O)cc1 | 4 | . | 16 | 3 | 27 | 35
CN(c1ccccc1C(=O)Nc1ccc(S(=O)(=O)N2CCOCC2)cc1)S(=O)(=O)c1ccccc1 | 4 | 91* | -11 | 0 | 0 | 0
c1ccc2c(c1)CC(N1CCCCC1)c1ccccc1S2 (stereo not given) | . | . | 23 | -8 | 4 | -30
N=c1c2c(n(Cc3ccc(F)cc3)c3c1CCC3)CCCC2 | 23 | 99* | 34 | 10 | -3 | 63*
Cc1noc(C)c1NC(=O)N(C)C[C@H]1Oc2c(NS(=O)(=O)c3cn(C)cn3)cccc2C(=O)N([C@H](C)CO)C[C@@H]1C | 8 | . | -1 | . | -13 | .
S=C(NCCc1ccccc1)Nc1ccccc1Cl | -3 | 68* | 23 | -6 | 5 | -6
CCc1ccc(NS(=O)(=O)c2ccc3oc(=O)ccc3c2)cc1 | . | . | -27 | 2 | -6 | 8
O=C(O)CSCC(=O)Nc1ccc(Cl)cc1C(F)(F)F | 3 | -6 | 18 | -19 | 4 | -20
COc1cc(/C=C2\SC(=Nc3ccccc3)N(Cc3ccco3)C2=O)ccc1OC(C)C(=O)O (stereo not given) | . | -10 | 29 | 28 | . | -6
CCCCCCOC(=O)C(C#N)c1nc2ccccc2nc1N1CCN(C)CC1 (stereo not given) | 46 | 54* | 33 | 13 | 6 | 68*
Cn1c(SCC(=O)N2c3ccccc3Sc3ccccc32)nc2ccccc21 | 3 | 21 | 6 | -1 | -14 | 59*
CCC(C)NCC(O)COCc1ccc(Cl)cc1 (stereo not given) | -7 | 60* | 22 | -12 | -8 | 16
SMILES | Beta apoptosis | L major viab | Mdm2-MdmX inh | SKKanGAS inh | CSC inhib | T cruzi inh
O=C(NC(=S)NCc1ccc(Cl)cc1)c1ccco1 | -1 | . | 8 | . | -12 | .
COC(=O)c1ccc(NC(=O)CN(c2ccc3c(c2)OCO3)S(C)(=O)=O)cc1 | -4 | 64* | -28 | 0 | 15 | 7
CN(C)CCN(C(=O)c1ccc2ccccc2c1)c1nc2ccc(Br)cc2s1 | -7 | . | 18 | 4 | 11 | 36
Cc1ccccc1CC(=O)Nc1ccon1 | 2 | . | -17 | 0 | 1 | 0
CN(C)CCC(=O)N1c2ccccc2Sc2ccc(Cl)cc21 | 10 | 5 | 24 | 5 | 16 | 5
CC(Oc1ccc(Br)cc1)C(=O)N(C)CC(=O)Nc1ccc(N2CCOCC2)cc1 (stereo not given) | -6 | . | -5 | -5 | -14 | -7
O=C(COC(=O)c1cc(S(=O)(=O)N2CCCC2)ccc1O)Nc1ccc(F)cc1F | -11 | . | -6 | . | -6 | .
O=c1[nH][nH]c(=O)n1-c1ccccc1 | 2 | -7 | 1 | -3 | -8 | -18
COc1cc(CNn2c(C)n[nH]c2=S)cc(Br)c1OCc1ccc(F)cc1 | . | -1 | 17 | 2 | 10 | 4
CCOc1ccc(CN2CCN(CC3CC3)CC2CCO)cc1 (stereo not given) | . | . | -14 | 1 | -15 | 8
COc1ccc(-c2ccc(-c3nc4c(c(=O)[nH]c(=O)n4Cc4ccccc4)n3C)o2)c([N+](=O)[O-])c1 | 0 | 72* | -14 | 37 | . | 14
COCCNc1nc(-c2cc(C(=O)Nc3ccccc3)on2)cc(C(C)C)n1 | 1 | . | 21 | -2 | -2 | 1
COc1ccc(NC(=O)c2cc3ccc(O)cc3o/c2=N\O)cc1 | . | . | -28 | -4 | 75* | -7
NCCCCCc1nnc(SCc2ccccc2Cl)o1 | -1 | 99* | 25 | 4 | 7 | 8
CS(=O)(=O)c1cccc(C(=O)Nc2ccc3c(c2)OCCCO3)c1 | -1 | . | -27 | -3 | -5 | -3
COc1ccc(-n2c(SCC(=O)Nc3ccc([N+](=O)[O-])cc3OC)nc3ccccc32)cc1 | -3 | 11 | 13 | 5 | 40 | 11
OCCCCCN=c1cc(-c2ccccc2)oc2ccc(Cl)cc12 | 13 | 95* | -3 | -8 | -10 | -11
CC(C)CN(C(=O)C1CCCO1)C1CCS(=O)(=O)C1 (stereo not given) | -4 | . | -21 | -8 | -8 | -8
CCOc1cc(C)c(C(C)C)cc1S(=O)(=O)n1cnc(C)c1 | 3 | 26 | 43 | -9 | -2 | 55*
COc1cc(/C=N/NC(=O)COc2ccc(Cl)cc2)ccc1OS(=O)(=O)c1ccc(C)cc1 | 5 | 99* | 27 | 27 | . | 18
CCc1nc(SCc2cccnc2)c2c(=O)n(C)c(=O)n(C)c2n1 | 6 | 26 | 3 | -7 | -7 | 10
COCCCNC(=O)CSc1c2c(nc3ccc(Cl)cc13)CCCC2 | -12 | 25 | -3 | 1 | 0 | 12
Clc1ccc(OCCn2ccnc2)c(Cl)c1 | -5 | 25 | 14 | -8 | -3 | 2
CN(C)c1ccc(-c2nc3n(n2)C(c2cccnc2)C2=C(CC(C)(C)CC2=O)N3)cc1 (stereo not given) | 6 | 92* | 23 | -6 | 11 | 0
CN(C)S(=O)(=O)c1ccc(F)c(C(=O)Nc2ccccc2C(=O)NC2CC2)c1 | . | . | 15 | . | . | .
